According to ChEMBL document CHEMBL3997769, “Discovery and preclinical evaluation of 7-benzyl-N-(substituted)-pyrrolo[3,2-d]pyrimidin-4-amines as single agents with microtubule targeting effects along with triple-acting angiokinase inhibition as antitumor agents” (Bioorg Med Chem, 2017):

How the values were obtained:
[1] = tested on: CCRF-CEM; assay: Growth inhibition of human CCRF-CEM cells incubated for 48 hrs by sulforhodamine B assay; assay type: functional
[2] = species on record: Bos taurus; assay: Displacement of [3H]colchicine from bovine brain tubulin at 5 uM measured after 10 mins by liquid scintillation counting method relative to control
[3] = tested on: HeLa; assay: Growth inhibition of human HeLa cells measured after 96 hrs by sulforhodamine B assay; assay type: functional, cell-based
Procedure, shortened: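 Exposed 96 h to varying compound concentrations in 0.5% DMSO. Cell protein measured by sulforhodamine B; IC50 = concentration halving the increase in cell protein versus untreated cultures.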

[4] = tested on: HL-60(TB); assay: Growth inhibition of human HL-60(TB) cells incubated for 48 hrs by sulforhodamine B assay; assay type: functional; conditions: HL-60, 48 h
[5] = tested on: K562; assay: Growth inhibition of human K562 cells incubated for 48 hrs by sulforhodamine B assay; assay type: functional; conditions: K562, 48 h
[6] = tested on: MOLT-4; assay: Growth inhibition of human MOLT4 cells incubated for 48 hrs by sulforhodamine B assay; assay type: functional; conditions: MOLT-4, 48 h
[7] = tested on: RPMI-8226; assay: Growth inhibition of human RPMI8226 cells incubated for 48 hrs by sulforhodamine B assay; assay type: functional; conditions: RPMI-8226, 48 h
[8] = tested on: SR; assay: Growth inhibition of human SR cells incubated for 48 hrs by sulforhodamine B assay; assay type: functional
[9] = tested on: A549; assay: Growth inhibition of human A549/ATCC cells incubated for 48 hrs by sulforhodamine B assay; assay type: functional; conditions: A549, 48 h
[10] = tested on: EKVX; assay: Growth inhibition of human EKVX cells incubated for 48 hrs by sulforhodamine B assay; assay type: functional
[11] = tested on: HOP-62; assay: Growth inhibition of human HOP62 cells incubated for 48 hrs by sulforhodamine B assay; assay type: functional; conditions: HOP-62, 48 h
[12] = tested on: HOP-92; assay: Growth inhibition of human HOP92 cells incubated for 48 hrs by sulforhodamine B assay; assay type: functional; conditions: HOP-92, 48 h
[13] = tested on: NCI-H226; assay: Growth inhibition of human NCI-H226 cells incubated for 48 hrs by sulforhodamine B assay; assay type: functional; conditions: NCI-H226, 48 h
[14] = tested on: NCI-H23; assay: Growth inhibition of human NCI-H23 cells incubated for 48 hrs by sulforhodamine B assay; assay type: functional; conditions: NCI-H23, 48 h
[15] = tested on: NCI-H322M; assay: Growth inhibition of human NCI-H322M cells incubated for 48 hrs by sulforhodamine B assay; assay type: functional
[16] = tested on: NCI-H460; assay: Growth inhibition of human NCI-H460 cells incubated for 48 hrs by sulforhodamine B assay; assay type: functional; conditions: NCI-H460, 48 h
[17] = tested on: NCI-H522; assay: Growth inhibition of human NCI-H522 cells incubated for 48 hrs by sulforhodamine B assay; assay type: functional; conditions: NCI-H522, 48 h
[18] = tested on: COLO 205; assay: Growth inhibition of human COLO205 cells incubated for 48 hrs by sulforhodamine B assay; assay type: functional; conditions: COLO 205, 48 h
[19] = tested on: HCC 2998; assay: Growth inhibition of human HCC2998 cells incubated for 48 hrs by sulforhodamine B assay; assay type: functional; conditions: HCC 2998, 48 h
[20] = tested on: HCT-116; assay: Growth inhibition of human HCT116 cells incubated for 48 hrs by sulforhodamine B assay; assay type: functional; conditions: HCT-116, 48 h
[21] = tested on: HCT-15; assay: Growth inhibition of human HCT15 cells incubated for 48 hrs by sulforhodamine B assay; assay type: functional; conditions: HCT-15, 48 h
[22] = tested on: KM12; assay: Growth inhibition of human KM12 cells incubated for 48 hrs by sulforhodamine B assay; assay type: functional; conditions: KM12, 48 h
[23] = tested on: SW-620; assay: Growth inhibition of human SW620 cells incubated for 48 hrs by sulforhodamine B assay; assay type: functional; conditions: SW-620, 48 h
[24] = tested on: SF-268; assay: Growth inhibition of human SF268 cells incubated for 48 hrs by sulforhodamine B assay; assay type: functional; conditions: SF-268, 48 h
[25] = tested on: SF-295; assay: Growth inhibition of human SF295 cells incubated for 48 hrs by sulforhodamine B assay; assay type: functional; conditions: SF-295, 48 h
[26] = tested on: SF-539; assay: Growth inhibition of human SF539 cells incubated for 48 hrs by sulforhodamine B assay; assay type: functional; conditions: SF-539, 48 h
[27] = tested on: SNB-19; assay: Growth inhibition of human SNB19 cells incubated for 48 hrs by sulforhodamine B assay; assay type: functional; conditions: SNB-19, 48 h
[28] = tested on: SNB-75; assay: Growth inhibition of human SNB75 cells incubated for 48 hrs by sulforhodamine B assay; assay type: functional; conditions: SNB-75, 48 h
[29] = tested on: U-251; assay: Growth inhibition of human U251 cells incubated for 48 hrs by sulforhodamine B assay; assay type: functional; conditions: U-251, 48 h
[30] = tested on: LOX IMVI; assay: Growth inhibition of human LOXIMVI cells incubated for 48 hrs by sulforhodamine B assay; assay type: functional
[31] = tested on: Malme-3M; assay: Growth inhibition of human MALME-3M cells incubated for 48 hrs by sulforhodamine B assay; assay type: functional
[32] = tested on: M14; assay: Growth inhibition of human M14 cells incubated for 48 hrs by sulforhodamine B assay; assay type: functional; conditions: M14, 48 h
[33] = tested on: MDA-MB-435; assay: Growth inhibition of human MDA-MB-435 cells incubated for 48 hrs by sulforhodamine B assay; assay type: functional; conditions: MDA-MB-435, 48 h
[34] = tested on: SK-MEL-28; assay: Growth inhibition of human SK-MEL-28 cells incubated for 48 hrs by sulforhodamine B assay; assay type: functional; conditions: SK-MEL-28, 48 h
[35] = tested on: SK-MEL-5; assay: Growth inhibition of human SK-MEL-5 cells incubated for 48 hrs by sulforhodamine B assay; assay type: functional; conditions: SK-MEL-5, 48 h
[36] = tested on: UACC-257; assay: Growth inhibition of human UACC257 cells incubated for 48 hrs by sulforhodamine B assay; assay type: functional; conditions: UACC-257, 48 h
[37] = tested on: UACC-62; assay: Growth inhibition of human UACC62 cells incubated for 48 hrs by sulforhodamine B assay; assay type: functional; conditions: UACC-62, 48 h
[38] = tested on: IGROV-1; assay: Growth inhibition of human IGROV1 cells incubated for 48 hrs by sulforhodamine B assay; assay type: functional; conditions: IGROV-1, 48 h
[39] = tested on: OVCAR-3; assay: Growth inhibition of human OVCAR3 cells incubated for 48 hrs by sulforhodamine B assay; assay type: functional; conditions: OVCAR-3, 48 h
[40] = tested on: OVCAR-4; assay: Growth inhibition of human OVCAR4 cells incubated for 48 hrs by sulforhodamine B assay; assay type: functional; conditions: OVCAR-4, 48 h
[41] = tested on: OVCAR-5; assay: Growth inhibition of human OVCAR5 cells incubated for 48 hrs by sulforhodamine B assay; assay type: functional; conditions: OVCAR-5, 48 h
[42] = tested on: OVCAR-8; assay: Growth inhibition of human OVCAR8 cells incubated for 48 hrs by sulforhodamine B assay; assay type: functional; conditions: OVCAR-8, 48 h
[43] = tested on: NCI/ADR-RES; assay: Growth inhibition of human NCI/ADR-RES cells incubated for 48 hrs by sulforhodamine B assay; assay type: functional
[44] = tested on: SK-OV-3; assay: Growth inhibition of human SKOV3 cells incubated for 48 hrs by sulforhodamine B assay; assay type: functional; conditions: SK-OV-3, 48 h
[45] = tested on: 786-0; assay: Growth inhibition of human 786-0 cells incubated for 48 hrs by sulforhodamine B assay; assay type: functional; conditions: 786-0, 48 h
[46] = tested on: A498; assay: Growth inhibition of human A498 cells incubated for 48 hrs by sulforhodamine B assay; assay type: functional; conditions: A498, 48 h
[47] = tested on: ACHN; assay: Growth inhibition of human ACHN cells incubated for 48 hrs by sulforhodamine B assay; assay type: functional
[48] = tested on: CAKI-1; assay: Growth inhibition of human Caki1 cells incubated for 48 hrs by sulforhodamine B assay; assay type: functional; conditions: CAKI-1, 48 h
[49] = tested on: RXF 393; assay: Growth inhibition of human RXF393 cells incubated for 48 hrs by sulforhodamine B assay; assay type: functional; conditions: RXF 393, 48 h
[50] = tested on: SN12C; assay: Growth inhibition of human SN12C cells incubated for 48 hrs by sulforhodamine B assay; assay type: functional
[51] = tested on: TK-10; assay: Growth inhibition of human TK10 cells incubated for 48 hrs by sulforhodamine B assay; assay type: functional; conditions: TK-10, 48 h
[52] = tested on: UO-31; assay: Growth inhibition of human UO31 cells incubated for 48 hrs by sulforhodamine B assay; assay type: functional; conditions: UO-31, 48 h
[53] = tested on: DU-145; assay: Growth inhibition of human DU145 cells incubated for 48 hrs by sulforhodamine B assay; assay type: functional; conditions: DU-145, 48 h
[54] = tested on: MCF7; assay: Growth inhibition of human MCF7 cells incubated for 48 hrs by sulforhodamine B assay; assay type: functional; conditions: MCF7, 48 h
[55] = tested on: MDA-MB-231; assay: Growth inhibition of human MDA-MB-231 cells incubated for 48 hrs by sulforhodamine B assay; assay type: functional; conditions: MDA-MB-231, 48 h
[56] = tested on: Hs-578T; assay: Growth inhibition of human Hs578T cells incubated for 48 hrs by sulforhodamine B assay; assay type: functional
[57] = tested on: BT-549; assay: Growth inhibition of human BT549 cells incubated for 48 hrs by sulforhodamine B assay; assay type: functional; conditions: BT-549, 48 h
[58] = tested on: T47D; assay: Growth inhibition of human T47D cells incubated for 48 hrs by sulforhodamine B assay; assay type: functional
[59] = tested on: MDA-MB-468; assay: Growth inhibition of human MDA-MB-468 cells incubated for 48 hrs by sulforhodamine B assay; assay type: functional; conditions: MDA-MB-468, 48 h

COc1ccc2c(c1)CCCN2c1nc(C)nc2c(Cc3ccccc3)c[nH]c12
GI50 [1]: 226 nM | inhibition [2]: 43% | IC50 [3]: 250 nM | GI50 [4]: 222 nM | GI50 [5]: 111 nM | GI50 [6]: 345 nM | GI50 [7]: 266 nM | GI50 [8]: 922 nM | GI50 [9]: 406 nM | GI50 [10]: 463 nM | GI50 [11]: 379 nM | GI50 [12]: 189 nM | GI50 [13]: 136 nM | GI50 [14]: 320 nM | GI50 [15]: 362 nM | GI50 [16]: 337 nM | GI50 [17]: 316 nM | GI50 [18]: 232 nM | GI50 [19]: 318 nM | GI50 [20]: 368 nM | GI50 [21]: 366 nM | GI50 [22]: 366 nM | GI50 [23]: 370 nM | GI50 [24]: 723 nM | GI50 [25]: 192 nM | GI50 [26]: 260 nM | GI50 [27]: 549 nM | GI50 [28]: 182 nM | GI50 [29]: 316 nM | GI50 [30]: 521 nM | GI50 [31]: 330 nM | GI50 [32]: 252 nM | GI50 [33]: 341 nM | GI50 [34]: 368 nM | GI50 [35]: 325 nM | GI50 [36]: 108 nM | GI50 [37]: 659 nM | GI50 [38]: 440 nM | GI50 [39]: 285 nM | GI50 [40]: 468 nM | GI50 [41]: 543 nM | GI50 [42]: 487 nM | GI50 [43]: 265 nM | GI50 [44]: 423 nM | GI50 [45]: 934 nM | GI50 [46]: 197 nM | GI50 [47]: 830 nM | GI50 [48]: 341 nM | GI50 [49]: 212 nM | GI50 [50]: 618 nM | GI50 [51]: 123 nM | GI50 [52]: 390 nM | GI50 [53]: 383 nM | GI50 [54]: 248 nM | GI50 [55]: 641 nM | GI50 [56]: 582 nM | GI50 [57]: 755 nM | GI50 [58]: 128 nM | GI50 [59]: 153 nM
